The source made the active and inactive calls. The rule behind the calls is not given here.
What was measured:
PC-3 [1] = test: Geno-toxicity in human PC3 cells assessed as induction of DNA damage at 2.5 to 10 uM after 24 hrs in absence of NAC by alkaline comet assay; type: functional, cell-based
In short: (§1)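 Alkaline comet assay after 24 h at 2.5, 5 and 10 µM, with or without 24 h pretreatment with 5 mM NAC. Cells were trypsinized and embedded in 0.75% low-melting agarose, then lysed at pH 10, 4 °C, ≥1 h. DNA was unwound 20 min at pH >13 and electrophoresed 20 min at 25 V, 300 mA (0.86 V/cm), then stained with ethidium bromide. 100 cells (2 slides) were scored in classes 0–4 for a damage index. Mean ± SEM, three independent experiments in triplicate.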

L929 = test: Geno-toxicity in mouse L929 cells assessed as induction of DNA damage at 2.5 to 10 uM treated 24 hrs post NAC addition measured after 24 hrs by alkaline comet assay; type: cell-based; conditions: l929, 24 h; in short: as §1
[2] = Selective index, ratio of IC50 for chinese hamster V79 cells to IC50 for human SF295 cells
In short: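 Selectivity index is the ratio of the IC50 in a non-cancer murine line (V79 or L929) to the IC50 in the cancer line. […] MTT was 0.5 mg/mL for 3 h, formazan dissolved in DMSO and read at 595 nm as % of control. IC50s were derived by nonlinear regression; triplicate, at least three repeats.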

HCT-116 [3] = test: Cytotoxicity against human HCT116 cells after 24 hrs in absence of GSH-OEt by MTT assay; type: functional, cell-based; conditions: HCT-116, 24 h
In short: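 24 h MTT exposure (0.04–40.92 µM in 0.1% DMSO), with or without co-treatment with GSH ethyl ester (15 mM) to gauge the ROS contribution. MTT was 0.5 mg/mL for 3 h, with formazan dissolved in DMSO and absorbance at 595 nm expressed as % of control. Triplicate, repeated at least three times.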

SF-295 [4] = test: Induction of lipid peroxidation in human SF295 cells assessed as increase in MDA levels at 2.5 to 10 uM treated 24 hrs post NAC addition measured after 24 hrs by TBARS assay; type: functional, cell-based
In short: (§2)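 TBARS: cells were exposed 24 h, with or without 24 h prior 5 mM NAC, and lysed in Tris-HCl. Lysate was heated with TCA/0.25 M HCl and 6.7 mg/mL TBA for 15 min at 100 °C, centrifuged, and read at 532 nm. Hydrolyzed tetramethoxypropane served as standard, with values normalized to protein. H2O2 (10 µM) was the positive control. Three independent experiments in triplicate; ANOVA/Tukey.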

SF-295 [5] = test: Induction of oxidative stress in human SF295 cells assessed as GSH to GSSG ratio at 5 uM treated 24 hrs post NAC addition measured after 24 hrs by spectrophotometric analysis (reference value: 2.34 +/- 0.56 microg/mg); type: functional
In short: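 Cells were pretreated 24 h with 5 mM NAC, then exposed 24 h to test compound at 5 µM. Controls received 0.1% DMSO. Extracts were prepared by sonication and HClO4 precipitation, then neutralized with KOH. Total glutathione was read by DTNB/glutathione reductase/NADPH rate at 412 nm. GSSG was measured after 4-vinylpyridine (0.1%, 1 h, RT) and GSH derived by difference. Values are normalized to protein, triplicates, three independent runs.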

PC-3 [6] = test: Induction of lipid peroxidation in human PC3 cells assessed as increase in MDA levels at 2.5 to 10 uM after 24 hrs in absence of NAC by TBARS assay; type: functional, cell-based; in short: as §2
HCT-116 [7] = test: Induction of oxidative stress in human HCT116 cells assessed as total GSH levels at 5 uM after 24 hrs by spectrophotometric analysis (reference value: 3.74 +/- 0.55 microg/mg); type: functional

SMILES: CC1(C)OC2=C(C(=O)C(=O)c3ccccc32)C1n1cc(CNC2=[N+]3C(=C(c4ccccc4)c4ccc(Cl)n4[B-]3(F)F)C=C2)nn1 (stereo not drawn)
- Activity (PC-3 [1]): Active
- Activity (L929): Toxic
- Ratio IC50 [2]: 2.3
- IC50 (HCT-116 [3]): 5.28 µM
- Activity (SF-295 [4]): inactive
- Activity (SF-295 [5]): 2.82 µg/mg
- Activity (PC-3 [6]): Active
- Activity (HCT-116 [7]): 1.78 µg/mg
